According to ChEMBL document CHEMBL1154632, “Synthesis and antimicrobial activity of 7-(2-substituted phenylthiazolidinyl)-benzopyran-2-one derivatives” (2010):
Active and inactive are the calls of the source. The calls are words filed in the database; no cut-off is given here.

How the values were obtained:
Aspergillus niger [1] = experiment: Antifungal activity against Aspergillus niger NCIM 813 at 50 ug/ml by agar cup plate method; type: functional; details: read-out: IZ
How it was run: (§1)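 Agar cup plate assay. Strains were obtained from NCL Pune, India, and test compounds were dissolved in DMF. Values are reported as mean (SEM).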

Penicillium roqueforti [2] = experiment: Antifungal activity against Penicillium roqueforti NCIM 712 at 50 ug/ml by agar cup plate method; type: functional; details: read-out: IZ; how it was run: as §1
Delftia acidovorans = experiment: Antibacterial activity against Pseudomonas desmolytica NCIM 2028 at 100 ug/ml by agar cup plate method; type: functional; details: for zone of inhibition at 100 µg/mL: read-out: IZ; how it was run: as §1
Aspergillus niger [3] = experiment: Antifungal activity against Aspergillus niger NCIM 813 at 100 ug/ml by agar cup plate method; type: functional; details: for zone of inhibition at 100 µg/mL: read-out: IZ; how it was run: as §1
Escherichia coli = experiment: Antibacterial activity against Escherichia coli NCIM 2666 at 100 ug/ml by agar cup plate method; type: functional; details: for zone of inhibition at 100 µg/mL: read-out: IZ; how it was run: as §1
Penicillium roqueforti [4] = experiment: Antifungal activity against Penicillium roqueforti NCIM 712 at 100 ug/ml by agar cup plate method; type: functional; details: read-out: IZ; how it was run: as §1
Staphylococcus aureus = experiment: Antibacterial activity against Staphylococcus aureus NCIM 2602 at 100 ug/ml by agar cup plate method; details: read-out: IZ
Bacillus subtilis = experiment: Antibacterial activity against Bacillus subtilis NCIM 2613 at 100 ug/ml by agar cup plate method; details: read-out: IZ

In the case of `COC1=CC(=O)C[C@@H](C)[C@]12Oc1c(Cl)c(OC)cc(OC)c1C2=O` [GRISEOFULVIN], the zone of inhibition at 50 µg/mL (Aspergillus niger [1]) is reported as 17 mm and the zone of inhibition at 50 µg/mL (Penicillium roqueforti [2]) is reported as 2 mm.

`Cc1cc(=O)oc2cc(/N=C/c3ccco3)ccc12` was tested, and the zone of inhibition at 100 µg/mL (Delftia acidovorans) was 7 mm, the “inhibition zone (IZ)” value (Aspergillus niger [3]) was “inactive” and the zone of inhibition at 100 µg/mL (Escherichia coli) was 12 mm. The zone of inhibition at 100 µg/mL (Penicillium roqueforti [4]) was 6 mm.

In the case of `Cc1cc(=O)oc2cc(N3C(=O)CSC3c3ccco3)ccc12` (centres undefined), the zone of inhibition at 100 µg/mL (Delftia acidovorans) is reported as 6 mm, the “inhibition zone (IZ)” value (Aspergillus niger [3]) is reported as “inactive” and the zone of inhibition at 100 µg/mL (Escherichia coli) is reported as 13 mm. It also gave a zone of inhibition at 100 µg/mL (Penicillium roqueforti [4]) of 5 mm.

In the case of `Cc1cc(=O)oc2cc(N3C(=O)CSC3c3ccc(F)cc3)ccc12` (centres undefined), the zone of inhibition at 100 µg/mL (Staphylococcus aureus) is reported as 20 mm, the zone of inhibition at 100 µg/mL (Delftia acidovorans) is reported as 13 mm and the zone of inhibition at 100 µg/mL (Aspergillus niger [3]) is reported as 13 mm. It also gave a zone of inhibition at 100 µg/mL (Escherichia coli) of 18 mm, a zone of inhibition at 100 µg/mL (Bacillus subtilis) of 28 mm and a zone of inhibition at 100 µg/mL (Penicillium roqueforti [4]) of 19 mm.

In the case of `COc1ccc(/C=N/c2ccc3c(C)cc(=O)oc3c2)cc1`, the zone of inhibition at 100 µg/mL (Staphylococcus aureus) is reported as 13 mm, the “inhibition zone (IZ)” value (Delftia acidovorans) is reported as “inactive” and the zone of inhibition at 100 µg/mL (Aspergillus niger [3]) is reported as 9 mm. For the same molecule, the zone of inhibition at 100 µg/mL (Escherichia coli) was 7 mm, the zone of inhibition at 100 µg/mL (Bacillus subtilis) was 21 mm and the zone of inhibition at 100 µg/mL (Penicillium roqueforti [4]) was 14 mm.

With `Cc1cc(=O)oc2cc(/N=C/c3cccc([N+](=O)[O-])c3)ccc12` the zone of inhibition at 100 µg/mL (Staphylococcus aureus) was 15 mm, the zone of inhibition at 100 µg/mL (Delftia acidovorans) was 10 mm and the “inhibition zone (IZ)” value (Aspergillus niger [3]) was “inactive”. For the same molecule, the zone of inhibition at 100 µg/mL (Escherichia coli) was 9 mm, the zone of inhibition at 100 µg/mL (Bacillus subtilis) was 20 mm and the zone of inhibition at 100 µg/mL (Penicillium roqueforti [4]) was 4 mm.

In the case of `Cc1ccc(C2SCC(=O)N2c2ccc3c(C)cc(=O)oc3c2)cc1` (centres undefined), the zone of inhibition at 100 µg/mL (Staphylococcus aureus) is reported as 6 mm, the zone of inhibition at 100 µg/mL (Delftia acidovorans) is reported as 15 mm and the zone of inhibition at 100 µg/mL (Aspergillus niger [3]) is reported as 3 mm. It also gave a zone of inhibition at 100 µg/mL (Escherichia coli) of 20 mm, a zone of inhibition at 100 µg/mL (Bacillus subtilis) of 8 mm and a zone of inhibition at 100 µg/mL (Penicillium roqueforti [4]) of 6 mm.

For `COc1cccc(/C=N/c2ccc3c(C)cc(=O)oc3c2)c1`, the zone of inhibition at 100 µg/mL (Staphylococcus aureus) was 9 mm, the zone of inhibition at 100 µg/mL (Delftia acidovorans) was 8 mm and the zone of inhibition at 100 µg/mL (Aspergillus niger [3]) was 11 mm. It also gave a zone of inhibition at 100 µg/mL (Escherichia coli) of 11 mm, a zone of inhibition at 100 µg/mL (Bacillus subtilis) of 13 mm and a zone of inhibition at 100 µg/mL (Penicillium roqueforti [4]) of 13 mm.

`Cc1cc(=O)oc2cc(N3C(=O)CSC3c3ccccc3O)ccc12` (centres undefined) was tested, and the zone of inhibition at 100 µg/mL (Staphylococcus aureus) was 4 mm, the “inhibition zone (IZ)” value (Delftia acidovorans) was “inactive” and the zone of inhibition at 100 µg/mL (Aspergillus niger [3]) was 7 mm. For the same molecule, the “inhibition zone (IZ)” value (Escherichia coli) was “inactive”, the zone of inhibition at 100 µg/mL (Bacillus subtilis) was 8 mm and the zone of inhibition at 100 µg/mL (Penicillium roqueforti [4]) was 11 mm.

In the case of `COc1ccc(C2SCC(=O)N2c2ccc3c(C)cc(=O)oc3c2)cc1` (centres undefined), the zone of inhibition at 100 µg/mL (Staphylococcus aureus) is reported as 16 mm, the “inhibition zone (IZ)” value (Delftia acidovorans) is reported as “inactive” and the zone of inhibition at 100 µg/mL (Aspergillus niger [3]) is reported as 11 mm. For the same molecule, the zone of inhibition at 100 µg/mL (Escherichia coli) was 8 mm, the zone of inhibition at 100 µg/mL (Bacillus subtilis) was 21 mm and the zone of inhibition at 100 µg/mL (Penicillium roqueforti [4]) was 17 mm.

In the case of `COc1cccc(C2SCC(=O)N2c2ccc3c(C)cc(=O)oc3c2)c1` (centres undefined), the zone of inhibition at 100 µg/mL (Staphylococcus aureus) is reported as 10 mm, the zone of inhibition at 100 µg/mL (Delftia acidovorans) is reported as 9 mm and the zone of inhibition at 100 µg/mL (Aspergillus niger [3]) is reported as 13 mm. For the same molecule, the zone of inhibition at 100 µg/mL (Escherichia coli) was 12 mm, the zone of inhibition at 100 µg/mL (Bacillus subtilis) was 17 mm and the zone of inhibition at 100 µg/mL (Penicillium roqueforti [4]) was 20 mm.

For `Cc1cc(=O)oc2cc(N3C(=O)CSC3c3cccc([N+](=O)[O-])c3)ccc12` (centres undefined), the zone of inhibition at 100 µg/mL (Staphylococcus aureus) was 19 mm, the zone of inhibition at 100 µg/mL (Delftia acidovorans) was 9 mm and the “inhibition zone (IZ)” value (Aspergillus niger [3]) was “inactive”. For the same molecule, the zone of inhibition at 100 µg/mL (Escherichia coli) was 10 mm, the zone of inhibition at 100 µg/mL (Bacillus subtilis) was 27 mm and the zone of inhibition at 100 µg/mL (Penicillium roqueforti [4]) was 3 mm.
